Data as given in ChEMBL document CHEMBL1687766, “In vitro activity of the new multivalent glycopeptide-cephalosporin antibiotic TD-1792 against vancomycin-nonsusceptible Staphylococcus isolates” (Antimicrob Agents Chemother, 2010).
≈ marks a conversion by molar mass, not a printed value.

Key:
Type in all cases: functional
[1] = system: Staphylococcus aureus; test: Antimicrobial activity against vancomycin-intermediate Staphylococcus aureus isolate MU50 assessed as bacterial count at 8 times MIC after 24 hrs by colony counting method in presence of 50% human serum
Procedure, shortened: (§1)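 Triplicate 24-h time-kill in 50% human serum (heated 56°C 1 h, filtered) mixed with supplemented Mueller-Hinton broth, giving final 25 μg/ml Ca broth strength for TD-1792 and 50 for daptomycin. […] Samples from 0 to 24 h were counted on BHI agar (35°C, 24 h). Value is log10 CFU/ml change from baseline.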

[2] = system: Staphylococcus aureus; test: Antimicrobial activity against vancomycin-intermediate Staphylococcus aureus isolate MU50 assessed as bacterial count at 16 times MIC after 24 hrs by colony counting method in presence of 50% human serum; procedure, shortened: as §1
[3] = system: Staphylococcus aureus; test: Antimicrobial activity against vancomycin-intermediate Staphylococcus aureus isolate MU50 assessed as bacterial count at 4 times MIC after 24 hrs by colony counting method in presence of 50% human serum; procedure, shortened: as §1
[4] = system: Staphylococcus aureus; test: Antimicrobial activity against vancomycin-resistant Staphylococcus aureus isolate PA assessed as bacterial count at 32 times MIC after 24 hrs by colony counting method in presence of 50% human serum
Procedure, shortened: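 Time-kill in triplicate, starting inoculum 5 × 10^6 CFU/ml from a mid-exponential culture. Medium was 50% heat-treated, filtered human serum plus 50% broth, final 25 SMHB for TD-1792 and 50 SMHB for daptomycin. Drug at multiples of MIC. Samples to 24 h were plated on BHI agar for 24 h at 35°C. Value is the log10 CFU/ml change from baseline at 24 h.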

[5] = system: Staphylococcus aureus; test: Antimicrobial activity against vancomycin-resistant Staphylococcus aureus isolate PA assessed as bacterial count at 32 times MIC after 24 hrs by colony counting method
Procedure, shortened: (§2)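 Time-kill in triplicate. Mid-exponential culture (OD600 ~0.3) diluted in supplemented Mueller-Hinton broth to 5 × 10^6 CFU/ml. Daptomycin was run at physiologic calcium, 1.1 to 1.3 mM. […] Samples at 0, 1, 4, 8 and 24 h were diluted in cold saline or vacuum filtered, then spiral-plated on BHI agar for 24 h at 35°C. Value is the log10 CFU/ml change from baseline at 24 h.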

[6] = system: Staphylococcus aureus; test: Antimicrobial activity against vancomycin-intermediate Staphylococcus aureus isolate MU50 assessed as bacterial count at 8 times MIC after 24 hrs by colony counting method
Procedure, shortened: (§3)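 24-h time-kill run in triplicate in supplemented Mueller-Hinton broth (12.5 μg/ml Mg, 25 μg/ml Ca), adjusted to 1.1–1.3 mM Ca for daptomycin. […] Samples were taken at 0, 1, 4, 8 and 24 h and counted on BHI agar after 24 h at 35°C. Value is log10 CFU/ml change from baseline at 24 h.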

[7] = system: Staphylococcus aureus; test: Ratio of MIC for vancomycin-intermediate Staphylococcus aureus isolate MU50 in presence of 50% human serum to MIC for vancomycin-intermediate Staphylococcus aureus isolate MU50
Procedure, shortened: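 Ratio of the broth microdilution MIC (5 × 10^5 CFU/ml, 24 h, 35°C, duplicate) measured in 50% heat-treated human serum/supplemented Mueller-Hinton broth to the MIC measured in supplemented broth alone.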

[8] = system: Staphylococcus aureus; test: Antimicrobial activity against vancomycin-intermediate Staphylococcus aureus isolate NJ992 assessed as bacterial count at 32 times MIC after 24 hrs by colony counting method; procedure, shortened: as §3
[9] = system: Staphylococcus aureus; test: Antimicrobial activity against vancomycin-resistant Staphylococcus aureus isolate MI assessed as bacterial count at 4 times MIC after 24 hrs by colony counting method; procedure, shortened: as §2
[10] = system: Staphylococcus aureus; test: Antimicrobial activity against vancomycin-resistant Staphylococcus aureus isolate NY after 24 hrs by microdilution method
Procedure, shortened: (§4)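 Broth microdilution per CLSI, inoculum 5 × 10^5 CFU/ml, Mueller-Hinton broth with 12.5 μg/ml magnesium and 25 μg/ml calcium (SMHB). Daptomycin was instead tested in SMHB at physiologic calcium (final 1.1 to 1.3 mM). Incubation 24 h at 35°C; MIC read; run in duplicate. MBC from 5-μl samples of clear wells plated on BHI agar, 24 h at 35°C.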

[11] = system: Staphylococcus aureus; test: Antimicrobial activity against vancomycin-resistant Staphylococcus aureus isolate MI assessed as bacterial count at 16 times MIC after 24 hrs by colony counting method; procedure, shortened: as §2
[12] = system: Staphylococcus aureus; test: Antimicrobial activity against vancomycin-resistant Staphylococcus aureus isolate PA assessed as bacterial count at 16 times MIC after 24 hrs by colony counting method; procedure, shortened: as §2
[13] = system: Staphylococcus aureus; test: Antimicrobial activity against vancomycin-intermediate Staphylococcus aureus isolate NJ992 after 24 hrs by microdilution method in presence of 50% human serum; details: isolate NJ992, 24 h
Procedure, shortened: (§5)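 Broth microdilution per CLSI, inoculum 5 × 10^5 CFU/ml, 24 h at 35°C, in duplicate. Medium was 50% (vol/vol) human serum plus 50% broth, final 25 SMHB for TD-1792 and 50 SMHB for daptomycin. Serum was heated 56°C for 1 h and filtered through 0.8, 0.5 and 0.22 μm. MBC by plating clear wells on BHI agar.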

[14] = system: Staphylococcus aureus; test: Antimicrobial activity against vancomycin-intermediate Staphylococcus aureus isolate MU50 after 24 hrs by microdilution method in presence of 50% human serum; details: isolate MU50, 24 h; procedure, shortened: as §5
[15] = system: Staphylococcus aureus; test: Antimicrobial activity against vancomycin-intermediate Staphylococcus aureus isolate MU50 assessed as bacterial count at 32 times MIC after 24 hrs by colony counting method; procedure, shortened: as §3
[16] = system: Staphylococcus aureus; test: Antimicrobial activity against vancomycin-intermediate Staphylococcus aureus isolate MU50 assessed as bacterial count at 4 times MIC after 24 hrs by colony counting method; procedure, shortened: as §3
[17] = system: Staphylococcus aureus; test: Antimicrobial activity against vancomycin-intermediate Staphylococcus aureus isolate MU50 assessed as bacterial count at 16 times MIC after 24 hrs by colony counting method; procedure, shortened: as §2
[18] = system: Staphylococcus aureus; test: Antimicrobial activity against vancomycin-heteroresistant Staphylococcus aureus after 24 hrs by microdilution method; details: Staphylococcus aureus, 24 h; procedure, shortened: as §4
[19] = system: Staphylococcus aureus; test: Antimicrobial activity against vancomycin-intermediate Staphylococcus aureus isolate MU50 assessed as bacterial count at 32 times MIC after 24 hrs by colony counting method in presence of 50% human serum; procedure, shortened: as §1
[20] = system: Staphylococcus aureus; test: Antimicrobial activity against vancomycin-resistant Staphylococcus aureus isolate PA assessed as bacterial count at 4 times MIC after 24 hrs by colony counting method; procedure, shortened: as §2
[21] = system: Staphylococcus aureus; test: Antimicrobial activity against vancomycin-intermediate Staphylococcus aureus after 24 hrs by microdilution method in presence of 50% human serum; details: for MBC / MIC50 / MIC90: Staphylococcus aureus, 24 h; procedure, shortened: as §5
[22] = system: Staphylococcus aureus; test: Antimicrobial activity against vancomycin-intermediate Staphylococcus aureus isolate MU50 after 24 hrs by microdilution method; details: isolate MU50, 24 h; procedure, shortened: as §4
[23] = system: Staphylococcus aureus; test: Antimicrobial activity against vancomycin-resistant Staphylococcus aureus isolate MI assessed as bacterial count at 8 times MIC after 24 hrs by colony counting method; procedure, shortened: as §2

CN[C@H](CC(C)C)C(=O)N[C@H]1C(=O)N[C@@H](CC(N)=O)C(=O)N[C@H]2C(=O)N[C@H]3C(=O)N[C@H](C(=O)N[C@H](C(=O)NCCCO/N=C(\C(=O)N[C@@H]4C(=O)N5C(C(=O)[O-])=C(C[n+]6ccccc6)CS[C@H]45)c4nc(N)sc4Cl)c4cc(O)cc(O)c4-c4cc3ccc4O)[C@H](O)c3ccc(c(Cl)c3)Oc3cc2cc(c3O[C@@H]2O[C@H](CO)[C@@H](O)[C@H](O)[C@H]2O[C@H]2C[C@](C)(N)[C@H](O)[C@H](C)O2)Oc2ccc(cc2Cl)[C@H]1O
log10CFU/ml [1]: 3.6
log10CFU/ml [2]: 4.37
log10CFU/ml [3]: 3.05
log10CFU/ml [4]: 5.09
log10CFU/ml [5]: 5.05
log10CFU/ml [6]: 4.33
Ratio [7]: 2
log10CFU/ml [8]: 5
log10CFU/ml [9]: 2.95
MBC [10]: 0.06 µg/mL (≈ 0.0303 µM)
MIC [10]: 0.03 µg/mL (≈ 0.0151 µM)
log10CFU/ml [11]: 3.34
log10CFU/ml [12]: 4.17
MBC [13]: 0.25 µg/mL
MIC [13]: 0.25 µg/mL
MBC [14]: 0.25 µg/mL
MIC [14]: 0.25 µg/mL
log10CFU/ml [15]: 4.92
log10CFU/ml [16]: 3.77
log10CFU/ml [17]: 4.94
MBC [18]: 0.015 µg/mL (≈ 0.00756 µM)
MIC50 [18]: 0.06 µg/mL (≈ 0.0303 µM)
MIC90 [18]: 0.125 µg/mL (≈ 0.063 µM)
log10CFU/ml [19]: 4.81
log10CFU/ml [20]: 4.06
MBC50 [21]: 0.25 µg/mL
MBC90 [21]: 0.5 µg/mL
MBC [21]: 0.03 µg/mL
MIC50 [21]: 0.25 µg/mL
MIC90 [21]: 0.5 µg/mL
MBC [22]: 0.03 µg/mL (≈ 0.0151 µM)
MIC [22]: 0.03 µg/mL (≈ 0.0151 µM)
log10CFU/ml [23]: 3.27

CCCCCCCCCC(=O)N[C@@H](Cc1c[nH]c2ccccc12)C(=O)N[C@H](CC(N)=O)C(=O)N[C@@H](CC(=O)O)C(=O)N[C@@H]1C(=O)NCC(=O)N[C@@H](CCCN)C(=O)N[C@@H](CC(=O)O)C(=O)N[C@H](C)C(=O)N[C@@H](CC(=O)O)C(=O)NCC(=O)N[C@H](CO)C(=O)N[C@@H]([C@H](C)CC(=O)O)C(=O)N[C@@H](CC(=O)c2ccccc2N)C(=O)O[C@@H]1C
log10CFU/ml [1]: 4.13
log10CFU/ml [2]: 5.09
log10CFU/ml [3]: 4.01
log10CFU/ml [4]: 5.11
log10CFU/ml [5]: 5.1
log10CFU/ml [6]: 4.82
Ratio [7]: 2
log10CFU/ml [8]: 4.93
log10CFU/ml [9]: 4.59
MBC [10]: 0.125 µg/mL (≈ 0.0771 µM)
MIC [10]: 0.125 µg/mL (≈ 0.0771 µM)
log10CFU/ml [11]: 4.96
log10CFU/ml [12]: 5.14
MBC [13]: 2 µg/mL
MIC [13]: 2 µg/mL
MBC [14]: 2 µg/mL
MIC [14]: 2 µg/mL
log10CFU/ml [15]: 5.12
log10CFU/ml [16]: 3.02
log10CFU/ml [17]: 5.12
MBC [18]: 0.25 µg/mL (≈ 0.154 µM)
MIC50 [18]: 1 µg/mL (≈ 0.617 µM)
MIC90 [18]: 1 µg/mL (≈ 0.617 µM)
log10CFU/ml [19]: 5.23
log10CFU/ml [20]: 3.33
MBC50 [21]: 4 µg/mL
MBC90 [21]: 8 µg/mL
MBC [21]: 1 µg/mL
MIC50 [21]: 1 µg/mL
MIC90 [21]: 4 µg/mL
MBC [22]: 1 µg/mL (≈ 0.617 µM)
MIC [22]: 1 µg/mL (≈ 0.617 µM)
log10CFU/ml [23]: 5
